Tests used:
Format in all cases: functional
NCI/ADR-RES = test: Growth inhibition of human NCI/ADR-RES cells after 48 hrs by sulforhodamine B assay
Summary of the method: (§1)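 NCI 60-human-tumor-cell-line panel, with compounds tested over a 5-log dose range. Values are taken from dose-response curves as log10 molar concentrations: GI50 is 50% net growth inhibition, TGI is total growth inhibition, and LC50 is 50% net cell death.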

HOP-92 = test: Growth inhibition of human HOP92 cells after 48 hrs by sulforhodamine B assay; details: HOP-92, 48 h; summary of the method: as §1
TK-10 = test: Growth inhibition of human TK10 cells after 48 hrs by sulforhodamine B assay; details: TK-10, 48 h
Summary of the method: (§2)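 Run in the NCI 60-human-tumour-cell-line panel, tested over a 5-log dose range. Dose–response curves gave three values per cell line, each as a log10 molar concentration: GI50 (50% inhibition of net cell growth), TGI (total inhibition of net growth) and LC50 (50% net cell death). The mean graph midpoint is the arithmetic mean over all lines, with insensitive lines entered at the highest concentration tested.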

NCI-H522 = test: Growth inhibition of human NCI-H522 cells after 48 hrs by sulforhodamine B assay; details: NCI-H522, 48 h; summary of the method: as §1
UACC-62 = test: Growth inhibition of human UACC62 cells after 48 hrs by sulforhodamine B assay; details: UACC-62, 48 h; summary of the method: as §2
M14 = test: Growth inhibition of human M14 cells after 48 hrs by sulforhodamine B assay; details: M14, 48 h; summary of the method: as §1
CAKI-1 = test: Growth inhibition of human Caki1 cells after 48 hrs by sulforhodamine B assay; details: CAKI-1, 48 h; summary of the method: as §1
A498 = test: Growth inhibition of human A498 cells after 48 hrs by sulforhodamine B assay; details: A498, 48 h; summary of the method: as §1
786-0 = test: Growth inhibition of human 786-0 cells after 48 hrs by sulforhodamine B assay; details: 786-0, 48 h; summary of the method: as §1
K562 = test: Growth inhibition of human K562 cells after 48 hrs by sulforhodamine B assay; details: K562, 48 h; summary of the method: as §1
HOP-62 = test: Growth inhibition of human HOP62 cells after 48 hrs by sulforhodamine B assay; details: HOP-62, 48 h; summary of the method: as §1
SF-539 = test: Growth inhibition of human SF539 cells after 48 hrs by sulforhodamine B assay; details: SF-539, 48 h; summary of the method: as §1
SN12C = test: Growth inhibition of human SN12C cells after 48 hrs by sulforhodamine B assay; summary of the method: as §2
BT-549 = test: Growth inhibition of human BT549 cells after 48 hrs by sulforhodamine B assay; details: BT-549, 48 h; summary of the method: as §1
SK-OV-3 = test: Growth inhibition of human SKOV3 cells after 48 hrs by sulforhodamine B assay; details: SK-OV-3, 48 h; summary of the method: as §1
UO-31 = test: Growth inhibition of human UO31 cells after 48 hrs by sulforhodamine B assay; details: UO-31, 48 h; summary of the method: as §2
KM12 = test: Growth inhibition of human KM12 cells after 48 hrs by sulforhodamine B assay; details: KM12, 48 h; summary of the method: as §1
HT-29 = test: Growth inhibition of human HT-29 cells after 48 hrs by sulforhodamine B assay; details: HT-29, 48 h; summary of the method: as §1
NCI-H226 = test: Growth inhibition of human NCI-H226 cells after 48 hrs by sulforhodamine B assay; details: NCI-H226, 48 h; summary of the method: as §1
NCI-H460 = test: Growth inhibition of human NCI-H460 cells after 48 hrs by sulforhodamine B assay; details: NCI-H460, 48 h; summary of the method: as §1
EKVX = test: Growth inhibition of human EKVX cells after 48 hrs by sulforhodamine B assay; summary of the method: as §1
HCT-15 = test: Growth inhibition of human HCT15 cells after 48 hrs by sulforhodamine B assay; details: HCT-15, 48 h; summary of the method: as §1
OVCAR-3 = test: Growth inhibition of human OVCAR-3 cells after 48 hrs by sulforhodamine B assay; details: OVCAR-3, 48 h; summary of the method: as §1
MDA-MB-231 = test: Growth inhibition of human MDA-MB-231 cells after 48 hrs by sulforhodamine B assay; details: MDA-MB-231, 48 h; summary of the method: as §1
HL-60(TB) = test: Growth inhibition of human HL-60(TB) cells after 48 hrs by sulforhodamine B assay; details: HL-60, 48 h
Summary of the method: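 Tested only on compounds active in a three-line prescreen, in the NCI 60-human-tumour-cell-line panel over a 5-log dose range. Values come from dose–response curves as log10 molar GI50, the concentration inhibiting 50% net cell growth. Log10 TGI (total growth inhibition) and log10 LC50 (50% net cell death) were derived too. Mean graph midpoints include insensitive lines at the highest concentration tested.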

[1] = read-out: pLC50 (the source's name) (converted)

With `COc1cc(CNc2nc3cc(N)cc(N)c3nc2-c2ccccc2)cc(OC)c1OC` the GI50 (NCI/ADR-RES) was 10.2 µM, the CC50 (NCI/ADR-RES; [1]) was 46.8 µM and the TGI (NCI/ADR-RES; read-out: pTGI (converted)) was 21.9 µM. For the same compound, the GI50 (HOP-92) was 1.2 µM, the LC50 (50% net cell death) (HOP-92) was greater than 50.1 µM and the TGI (HOP-92; read-out: pTGI (converted)) was 3.09 µM. The GI50 (TK-10) was 6.31 µM, the CC50 (TK-10; [1]) was greater than 50.1 µM and the TGI (TK-10; read-out: pTGI (converted)) was 17.8 µM. It also gave a GI50 (NCI-H522) greater than 50.1 µM, an LC50 (NCI-H522) greater than 50.1 µM and a TGI (NCI-H522; read-out: pTGI (converted)) greater than 50.1 µM. It also gave a GI50 (UACC-62) of 8.13 µM, a CC50 (UACC-62; [1]) of 29.5 µM and a TGI (UACC-62; read-out: pTGI (converted)) of 15.5 µM. It also gave a GI50 (M14) of 9.55 µM, a CC50 (M14; [1]) of 34.7 µM and a TGI (M14; read-out: pTGI (converted)) of 18.2 µM. The GI50 (CAKI-1) was 1.91 µM, the CC50 (CAKI-1; [1]) was 31.6 µM and the TGI (CAKI-1; read-out: pTGI (converted)) was 8.71 µM. For the same compound, the GI50 (A498) was 6.31 µM, the CC50 (A498; [1]) was 33.9 µM and the TGI (A498; read-out: pTGI (converted)) was 14.8 µM. It also gave a GI50 (786-0) of 15.5 µM, a CC50 (786-0; [1]) greater than 50.1 µM and a TGI (786-0; read-out: pTGI (converted)) greater than 50.1 µM. The GI50 (K562) was 1.78 µM, the LC50 (K562) was greater than 50.1 µM and the TGI (K562; read-out: pTGI (converted)) was greater than 50.1 µM. The GI50 (HOP-62) was 17 µM, the LC50 (HOP-62) was greater than 50.1 µM and the TGI (HOP-62; read-out: pTGI (converted)) was greater than 50.1 µM. The GI50 (SF-539) was 1.35 µM, the LC50 (SF-539) was 26.9 µM and the TGI (SF-539; read-out: pTGI (converted)) was 7.94 µM. It also gave a GI50 (SN12C) of 8.71 µM, a CC50 (SN12C; [1]) of 32.4 µM and a TGI (SN12C; read-out: pTGI (converted)) of 16.6 µM. It also gave a GI50 (BT-549) of 3.8 µM, a CC50 (BT-549; [1]) of 27.5 µM and a TGI (BT-549; read-out: pTGI (converted)) of 11.2 µM. The GI50 (SK-OV-3) was 5.37 µM, the CC50 (SK-OV-3; [1]) was 36.3 µM and the TGI (SK-OV-3; read-out: pTGI (converted)) was 13.8 µM. For the same compound, the GI50 (UO-31) was 11.2 µM, the CC50 (UO-31; [1]) was greater than 50.1 µM and the TGI (UO-31; read-out: pTGI (converted)) was greater than 50.1 µM. The GI50 (KM12) was 0.479 µM, the LC50 (50% net cell kill) (KM12) was greater than 50.1 µM and the TGI (KM12; read-out: pTGI (converted)) was 10.2 µM. It also gave a GI50 (HT-29) of 8.71 µM, an LC50 (HT-29) of 43.7 µM and a TGI (HT-29; read-out: pTGI (converted)) of 19.5 µM. It also gave a GI50 (NCI-H226) of 10 µM, an LC50 (NCI-H226) greater than 50.1 µM and a TGI (NCI-H226; read-out: pTGI (converted)) of 22.4 µM. For the same compound, the GI50 (NCI-H460) was 1.51 µM, the LC50 (50% net cell kill) (NCI-H460) was greater than 50.1 µM and the TGI (NCI-H460; read-out: pTGI (converted)) was greater than 50.1 µM. For the same compound, the GI50 (EKVX) was 1.95 µM, the LC50 (50% net cell kill) (EKVX) was 27.5 µM and the TGI (EKVX; read-out: pTGI (converted)) was 8.32 µM. The GI50 (HCT-15) was 3.24 µM, the LC50 (HCT-15) was greater than 50.1 µM and the TGI (HCT-15; read-out: pTGI (converted)) was 13.8 µM. For the same compound, the GI50 (OVCAR-3) was 1.15 µM, the CC50 (OVCAR-3; [1]) was 18.2 µM and the TGI (OVCAR-3; read-out: pTGI (converted)) was 3.39 µM. For the same compound, the GI50 (MDA-MB-231) was 7.24 µM, the CC50 (MDA-MB-231; [1]) was 31.6 µM and the TGI (MDA-MB-231; read-out: pTGI (converted)) was 15.1 µM. For the same compound, the GI50 (HL-60(TB)) was 1.26 µM, the LC50 (HL-60(TB)) was greater than 50.1 µM and the TGI (HL-60(TB); read-out: pTGI (converted)) was greater than 50.1 µM.

Reference: ChEMBL document CHEMBL1137710, “Synthesis and in vitro antitumor activity of new quinoxaline derivatives” (2009)
